Here are results for 35 compounds from ChEMBL document CHEMBL4011626, “Structure-Based Optimization of Pyridoxal 5'-Phosphate-Dependent Transaminase Enzyme (BioA) Inhibitors that Target Biotin Biosynthesis in Mycobacterium tuberculosis” (J Med Chem, 2017).

What is called Kd is the concentration at which binding is half-saturated. A high value points to a looser complex.

Tested on in one experiment: not listed separately
Description: Binding affinity to N-terminally His-tagged Mycobacterium tuberculosis BioA overexpressed in Escherichia coli by ITC method. The gist of the method:
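BioA loaded with PLP by adding 1 mM PLP after size exclusion, then buffer-exchanged into 25 mM HEPES pH 7.5, 50 mM NaCl. Titrated at 25 °C: 10 μM BioA, ligand 100 μM with DMSO matched, 2 μL injections 150 s apart, 750 rpm. First injection discarded; dilution heats corrected; curve fit gives KA, KD = 1/KA. Triplicate, mean ± standard error.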
In turn, `CC(=O)c1ccc(N2CCN(C(=O)c3ccc4c(c3)OCO4)CC2)cc1` displayed a Kd of 0.108 µM. Still for that read-out and setting: the result for `CN1Cc2cc(N3CCN(C(=O)c4cccc(Cl)c4)CC3)ccc2C1=O` reads 0.866 µM; that for `O=C1CCc2cc(N3CCN(C(=O)c4cccc(Cl)c4)CC3)ccc21`, 0.132 µM. On the same count and under the same terms, the result for `CC(=O)c1ccc(N2CCN(C(=O)c3cccc(Cl)c3)CC2)s1` reads 0.322 µM; that for `O=C1OCc2cc(N3CCN(C(=O)c4cccc(Cl)c4)CC3)ccc21`, 0.685 µM. Same read-out and setting: the result for `O=C1CCc2cc(N3CCN(C(=O)c4ccc5c(c4)OCO5)CC3)ccc21` reads 0.074 µM. Compound `CC(=O)c1ccc(N2CCN(C(=O)c3cccc(Cl)c3)CC2)cc1` had a Kd of 0.157 µM.

Another experiment deals with Mycobacterium tuberculosis. As to the kind of experiment: Inhibition of Bio-A overexpressed in Mycobacterium tuberculosis in presence of anhydrotetracycline after 9 days. A digest of the protocol: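 BioA-overexpressing or BioA-underexpressing Mtb strains were pregrown in Sauton's with 1 μM biotin, washed twice, and seeded at OD580 0.03 in biotin-free medium with 200 ng/mL anhydrotetracycline to set BioA expression. Compounds were tested at 0.2–50 μM final at 37 °C. OD580 was read after 9 days. MIC is the concentration giving 50% inhibition. Triplicate, two biological replicates.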
Take `CC(=O)c1cccc(N2CCN(C(=O)c3cccc(Cl)c3)CC2)c1`: the MIC50 was more than 50 µM. As to `CC(=O)c1ccc(N2CCN(C(=O)c3ccc4c(c3)OCO4)CC2)cc1`, the MIC50 amounted to 31.1 µM and the MIC90 is more than 50 µM. Consider `CC(=O)c1ccc(N2CCC(C(=O)c3ccc4c(c3)OCO4)CC2)cc1`, for which the MIC50 is more than 50 µM. On the same count and under the same terms, under `O=C(c1cccc(Cl)c1)N1CCN(c2ccc([N+](=O)[O-])cc2)CC1` stands 20.9 µM; under `N#Cc1ccc(N2CCN(C(=O)c3cccc(Cl)c3)CC2)cc1`, 45.9 µM.

For the compound `COc1cc(Cl)cc(C(=O)N2CCN(c3ccc(C(C)=O)cc3)CC2)c1`, the MIC50 is more than 50 µM. Still for that read-out and setting: the result for `CCCCCC(=O)N1CCN(c2ccc(C(C)=O)cc2)CC1` reads 47.6 µM; that for `CC(=O)c1ccc(-c2cn(Cc3cccc(Cl)c3)nn2)cc1`, more than 50 µM; that for `Cn1nnnc1-c1ccc(N2CCN(C(=O)c3cccc(Cl)c3)CC2)cc1`, more than 50 µM. As to `O=C(c1cccc(Cl)c1)N1CCN(c2ccc3c(c2)COC3)CC1`, the MIC50 was more than 50 µM. Same read-out and setting: the result for `O=C(c1cccc(Cl)c1)N1CCN(c2ccc(-c3ccccn3)cc2)CC1` reads more than 50 µM; that for `CN1Cc2cc(N3CCN(C(=O)c4cccc(Cl)c4)CC3)ccc2C1=O`, more than 50 µM. On the same count and under the same terms, the result for `CCCC(=O)N1CCN(c2ccc(C(C)=O)cc2)CC1` reads more than 50 µM.

Consider `CC(=O)c1ccc(N2CCN(C(=O)c3cccnc3)CC2)cc1`, for which the MIC50 was more than 50 µM. `CCC(=O)N1CCN(c2ccc(C(C)=O)cc2)CC1`: the MIC50 was more than 50 µM. Still for that read-out and setting: the result for `CC(=O)c1ccc(N2CCN(C(=O)c3cc(Cl)cc(Cl)c3)CC2)cc1` reads more than 50 µM; that for `CC(=O)c1ccc(N2CCN(C(=O)c3cscn3)CC2)cc1`, more than 50 µM; that for `CC(=O)c1ccc(N2CCN(C(=O)c3cncc(Cl)c3)CC2)cc1`, more than 50 µM. Still for that read-out and setting: the result for `CC(=O)c1ccc(N2CCN(C(=O)c3ccc4c(c3)OCCO4)CC2)cc1` reads more than 50 µM; that for `CC(=O)c1ccc(N2CCN(C(=O)c3ccc4c(c3)OCCCO4)CC2)cc1`, more than 50 µM; that for `O=C1CCc2cc(N3CCN(C(=O)c4cccc(Cl)c4)CC3)ccc21`, 8.1 µM. The same measure, in the same setting: the result for `CC(=O)c1ccc(N2CCN(C(=O)c3cccc(Cl)c3)CC2)s1` reads 7.6 µM. On to `O=C1OCc2cc(N3CCN(C(=O)c4cccc(Cl)c4)CC3)ccc21`, for which the MIC50 was more than 50 µM. Still for that read-out and setting: the result for `Cc1noc(-c2ccc(N3CCN(C(=O)c4cccc(Cl)c4)CC3)cc2)n1` reads more than 50 µM; that for `COc1ccc(-c2ccc(N3CCN(C(=O)c4cccc(Cl)c4)CC3)cc2)nc1`, more than 50 µM. As to `C/C(=N\O)c1ccc(N2CCN(C(=O)c3cccc(Cl)c3)CC2)cc1`, the MIC50 is more than 50 µM. On to `CC(=O)c1ccc(N2CCC(C(=O)c3cccc(Cl)c3)CC2)cc1`, for which the MIC50 stood at 9.2 µM.

As to `CC(=O)c1ccc(N2CCN(C(=O)c3cnn(C)c3)CC2)cc1`, the MIC50 is more than 50 µM. Same read-out and setting: under `CC(=O)c1ccc(N2CCN(C(=O)CC(C)C)CC2)cc1` stands more than 50 µM; under `CC(=O)c1ccc(N2CCN(C(=O)c3ccc(Cl)c(Cl)c3)CC2)cc1`, 17.7 µM; under `O=C1CCc2cc(N3CCN(C(=O)c4ccc5c(c4)OCO5)CC3)ccc21`, 2.8 µM.

On to `O=C(c1cccc(Cl)c1)N1CCN(c2ccc(-c3ccno3)cc2)CC1`, for which the MIC50 is 38.9 µM. Same read-out and setting: the result for `CC(=O)c1ccc(-c2cn(Cc3cccc(Cl)c3)nn2)s1` reads more than 50 µM; that for `COC(=O)c1ccc(N2CCN(C(=O)c3cccc(Cl)c3)CC2)cc1`, more than 50 µM. As for `CC(=O)c1ccc(N2CCN(C(=O)c3cccc(Cl)c3)CC2)cc1`, the MIC50 was 7.5 µM.
